In brackets after ≈: the same amount, converted by molar mass.
Legend:
Type in all cases: functional
Conditions in all cases: Canis lupus familiaris, read-out: ID50 (the source's name)
[1] = test system: MDCK; test: Antiviral activity against influenza A virus (Mississippi) in Madin Darby canine kidney (MDCK) cell culture
Outline: (§1)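 Confluent MDCK monolayers were given compound in serial 2-fold dilutions, then infected with 100 TCID50 of virus and incubated at 35 °C for 48 h. Cells were fixed, stained and scored microscopically for cytopathic effect. The dose giving 50% inhibition of CPE was read when infected controls just reached 100% CPE, in ng/mL, as the mean ± SD of at least three determinations.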

[2] = test system: MDCK; test: Antiviral activity against influenza A virus (Taiwan) in Madin Darby canine kidney (MDCK) cell culture; outline: as §1
[3] = test system: MDCK; test: Antiviral activity against influenza A virus (NY/83/5) in Madin Darby canine kidney (MDCK) cell culture; outline: as §1

Row | Structure (SMILES) | IC50 [1] | IC50 [2] | IC50 [3]
1 | CC(N)C12CC3CC(CC(C3)C1O)C2 (stereo not given) | 0.15 mg/L (≈ 0.768 µM) | 0.16 mg/L (≈ 0.819 µM) | 0.101 mg/L (≈ 0.517 µM)
2 | CC(N)C12CC3CC(C1)C(O)C(C3)C2 (stereo not given) | 3.4 mg/L (≈ 17.4 µM) | 1.5 mg/L (≈ 7.68 µM) | 0.804 mg/L (≈ 4.12 µM)
3 | NC12CC3CC(CC(C3)C1)C2 [AMANTADINE] | 0.113 mg/L (≈ 0.747 µM) | 0.116 mg/L (≈ 0.767 µM) | 0.08 mg/L (≈ 0.529 µM)
4 | CC(N)C12CC3CC(CC(C3)C1)C2 (stereo not given) [RIMANTADINE] | 0.021 mg/L (≈ 0.117 µM) | 0.0098 mg/L (≈ 0.0547 µM) | 0.012 mg/L (≈ 0.0669 µM)
5 | CC(N)C12CC3CC(CC(O)(C3)C1)C2 (stereo not given) [3-HYDROXYRIMANTADINE] | 6.7 mg/L (≈ 34.3 µM) | 5.4 mg/L (≈ 27.6 µM) | 4 mg/L (≈ 20.5 µM)

— ChEMBL document CHEMBL1124847, “Synthesis and antiviral activity of metabolites of rimantadine” (1990)
